Assay results reported in the EternaBench riboswitch data.

System: MS2 coat protein
Experiment: apparent Kd, MS2 coat protein; higher = weaker binding; RNA-MaP array; FMN 200 µM where present
Summary of the method: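 SNAP-549-labelled MS2 coat protein, doubled from 0.7 or 1.5 nM to 3 µM, was titrated over designs transcribed by stalled E. coli RNA polymerase on Illumina sequencing-chip clusters. Titrations were run without and then with constant ligand in 100 mM Tris-HCl pH 7.5, 80 mM KCl, 4 mM MgCl2, BSA, DTT, yeast tRNA and Tween-20. The apparent Kd is the median of filtered per-cluster fits to green signal normalised to red-channel RNA signal and control-cluster median Fmax.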

[1] = designed as: OFF switch for flavin mononucleotide, no ligand
[2] = ligand present: flavin mononucleotide, designed as: OFF switch for flavin mononucleotide
[3] = designed as: ON switch for flavin mononucleotide, no ligand
[4] = ligand present: flavin mononucleotide, designed as: ON switch for flavin mononucleotide

| Sequence | apparent Kd [1] | apparent Kd [2] | apparent Kd [3] | apparent Kd [4] |
| --- | --- | --- | --- | --- |
| UUGAUGUCAGGAUAUGCUUAAUAUAUUUUAUUAUAAUAUAUACAUGAGGAUCACCCAUGUAGAAGGGACAUUAU | 29.1 nM | 25.7 nM | – | – |
| GGAUCGAGUGUGAGGAUAUGCUGGUCCUUGGAUCAGCAGAAGGCACAUGAGGAUCACCCAUGUGAAUACGGUCC | 24 nM | 165 nM | – | – |
| GGUAGACAUGAGGAUCACCCAUGUGAGGAUAUCGUCAUAGAUGCAAAAGCAUCUAUGACGAGAAGGUACAUGCC | 33.1 nM | 34.3 nM | – | – |
| UUAAAUCAUGUAGGAUAUGCAUGGCGAAGCUACGCAGAAGGACAUGAGGAUCACCCAUGUUAAAGCUUCCGAGUUCGGAGGCAA | 114 nM | 266 nM | – | – |
| CAGCGAAAGCUGAAUCUGUAGAGAGAGGAUAUACGUCAUAAGGUGCAUACAUGAGGAUCACCCAUGUAGAAGGCUCUCUACAGU | 25.3 nM | 603 nM | – | – |
| GCGUGACAUGAGGAUCACCCAUGUGAGGAUAUCUGGAUACUCUUUAUUUUAGAUAUCCAGAGAAGGCACAUGCU | 217 nM | 151 nM | – | – |
| UGGAUCAUCGGAGGAUAUCAUGUAGAUACAUGAGGAUCACCCAUGUCGAUGGAGACAUCGGAGAUUGAGAAGGCCGAUGAUCCU | – | – | 543 nM | 30.9 nM |
| AAUAUGUUGCAGAAGGCCAUGUUGUGGUAGUGCCUCAUGACAUGAGGAUCACCCAUGUCUGUGAUGGAGGAUAUGCAAUAUAUU | 8.15 nM | 37 nM | – | – |
| ACGUAACGGUGCGCGAGUGGACGGAGAAGGCAGACAUGAGGAUCACCCAUGUGAGCCUGCUAUUCUGAGGAUAUCCGUCCGCAC | 38.9 nM | 254 nM | – | – |
| ACUAUACGAGGAUAUACUGACAGGCCUCAGGCAUACAUCAAACAUGAGGAUCACCCAUGUAGAAGGCGUAUACU | 30.4 nM | 68.1 nM | – | – |
| UUACUUGUGCAGAAGGGCAUUGAUUUAGGUUUUUAGGUUGAUCAGAUAUGCAGGAUAUGCUAUACAUGAGGAUCACCCAUGUUC | – | – | 112 nM | 8.99 nM |
| GGAUCGAGUGUGAGGAUAUGCUGGUCCUUGGAUCAGCAGAAGGCACAUGAGGAUCACCCAUGUGAAGACGAUCC | 23.6 nM | 187 nM | – | – |
| GCCAUCGCAUGAGGAUAUGCUCCCGUUUCGGGAGCAGAAGGCAUGUCACAAGACAUGAGGAUCACCCAUGUAGUUAAGAUGGCA | – | – | 194 nM | 8.52 nM |
| AUAUCUCUAUUAGUUCCAAUACGAACAUGAGGAUCACCCAUGUAGGAUAUGCUAGAAGUUGUGUUGCAGAAGGACAAGUACCUU | 11.8 nM | 11.1 nM | – | – |
| UUGGACGUCGUAGGAUAUGUAGGAUAUUCCUACAUGAGGAUCACCCAUGUUGACAUGGAAGAAGGACUGAAGGACGAUGUCCAU | – | – | 763 nM | 22.9 nM |
| AGUGUUGGAGGAUAUACAUGAGGAUCACCCAUGUACAUCACACAGUAUAUGAAACCAUGUAGAAGGCCAAUACA | 55.8 nM | 73.8 nM | – | – |
| CGUGCGUCGACAGGAUAUACAGAUUGGCUCCGGUACAUGAGGAUCACCCAUGUAGAAGGGUCACGCACGGUUAGUUCGUUAUUA | 8.88 nM | 40.9 nM | – | – |
| UGUGUGAGACAGGAUAUGCCGGAUAUAUUACUGGUAGAAGGGUCUACAUGAGGAUCACCCAUGUGGCCGGCCGG | 18 nM | 29.1 nM | – | – |
| AUAUUUGUUUAGAAGGACAUGAGGAUCACCCAUGUCGCUGGGCGCGGGAAACCGUGCGCGGCCAUGUAGGAUAUAGGGAGAUAU | 38.7 nM | 24.3 nM | – | – |

| Sequence | apparent Kd [1] | apparent Kd [2] | apparent Kd [3] | apparent Kd [4] |
| --- | --- | --- | --- | --- |
| AAUAUGAGCUGGAAUAUAAACCUCACAUGAGGAUCACCCAUGUAGGAUAUCAGCACGAUAAGUGCUGAGAAGGACAACCAGCUC | 15.1 nM | 17.1 nM | – | – |
| AACUUCCCGUCAGGAUAUCGCCGUAGGUCCUCGGGUCUCGCCGUCAUACAUGAGGAUCACCCAUGUGAGAAGGGACGGGAUUCA | 21.8 nM | 117 nM | – | – |
| AUUUUGUCAGGAUAUGAUUAGUAGGACGAGAGUGCUACUACUUAGAAGGGACAUGAGGAUCACCCAUGUAUUCC | 17.8 nM | 22.2 nM | – | – |
| AUGCCUUAUGUAGGAUAUGCAUAGAGUUGCUAUGCAGAAGGACAUGAGGAUCACCCAUGUAUGUAUACCUUACAUAUCUGGCAU | 8.34 nM | 30.8 nM | – | – |
| ACUUGUAAGCAGAAGGCAGUCAUAGUAUUCGUCAUGUAGACAUGAGGAUCACCCAUGUAUAGUACUGAGGAUAUGCUUCGAUAG | 19.3 nM | 21.7 nM | – | – |
| CCUUGACAUGAGGAUCACCCAUGUGAGGAUAUAGAAUACUUCAUACACUGACCUCCUUCUAGAAGGCACAUCUC | 15.3 nM | 15.1 nM | – | – |
| GCUAGGAAUGUCAGGAUAUGCUGUACCUUGGUACAGCAGAAGGGACAUGAGGAUCACCCAUGUGCUAACCUAGC | 29.6 nM | 130 nM | – | – |
| UGGUACAUGGGAGGAUAUCCUCAAGACAUGAGGAUCACCCAUGUAAAUUAUAAGCCGAAAGGCAUGGAGAAGGCCCAUGUACCU | – | – | 96.3 nM | 20.2 nM |
| AUGCAACAUGAGGAUCACCCAUGUGAGGAUAUCGUAUACUACUGUUGCAAUACUUAGACGAGAAGGCACACCGU | 166 nM | 174 nM | – | – |
| UUAAAUUAGUAGAAGGACGGAGAGUAUAAAGUCGUAGGAUAUACAUAAGACAUGAGGAUCACCCAUGUAAGUUUGUGAGGUAUG | 14.8 nM | 15.3 nM | – | – |
| GGUGCCAUGUAGAAGGCAGAUCUGAUUCAGAUCUGAGGAUAUACAUGAGGAUCACCCAUGUAAAUGCACCGCACGAGAGUGCAA | 33.1 nM | 149 nM | – | – |
| CUUAUGUGAGGAUAUGUACAGAAAAAAAAGGGUGUAACUGUACAGAAGGCACAUGAGGAUCACCCAUGUGCAUU | 60.8 nM | 50.4 nM | – | – |
| GUGUACGAAGGAUAUACAUGAGGAUCACCCAUGUGAAUAAGAUAGAAUAAGAUAAAGUGUAGAAGGUCGAGUGU | 33 nM | 29.4 nM | – | – |
| UCCAAAUCGUAGAAGGGUGACAUGAGGAUCACCCAUGUGCAGCAGCCGUGAAUGGCCAUGCUGCCACAGGAUAUACGAUGGAGU | – | – | 49 nM | 43 nM |
| CGGGCAUAUCGAGGAUAUAAGUCUAGGACAUGAGGAUCACCCAUGUAUGUCUUAGAAGGCGAUAUGCCCAGCCUGUUACAGGCA | – | – | 30 nM | 6.01 nM |
| GCGCAAACGCCAAAAGGCGAAACAACAUGAGGAUCACCCAUGUAGGAUAUCGAUUGCUUUGCAGUCGAGAAGGACAUAAUGCGC | 17.1 nM | 16.1 nM | – | – |
| CAGGUAGACUGAGGAUAUACAGACCUAGUCUAUCUAGGUCAAUUAACCACAUGAGGAUCACCCAUGUAGAAGGCAGUCUGCCUG | 15.9 nM | 21.4 nM | – | – |
| GGCGGUAAUGAGAAGGGUCACAUGAGGAUCACCCAUGUGCUCUUCGCCGUGACAGGAUAUCAUUGCCGUCAGGUUAGAUUUUUG | 7.99 nM | 25.4 nM | – | – |
| UAAUCUCAGAUAGGAUAUAUAGGAUGAUUUAAGACUGAACAUGAGGAUCACCCAUGUGAUUAUCUGUAGAAGGAUCAAUGACCC | – | – | 389 nM | 348 nM |

| Sequence | apparent Kd [1] | apparent Kd [2] | apparent Kd [3] | apparent Kd [4] |
| --- | --- | --- | --- | --- |
| CGCUGUCAUGCAGGAUAUGCAUUGGAUUACAAUGCAGAAGGGCGAUUACAUGAGGAUCACCCAUGUGUAGACAGUGAAGAAAAG | – | – | 145 nM | 13.8 nM |
| GUUAGCUCGUGAGGAUAUACAACACUGCUUCGGCAGUGUAUUAAGAUCACAUGAGGAUCACCCAUGUAGAAGGCACGAGCUGAU | 12.8 nM | 256 nM | – | – |
| AACAGUACAGGAUAUACAUGAGGAUCACCCAUGUGAAGAAUAAGUGGCGUACCACAAAGUAGAAGGGUACUGGA | 29.3 nM | 120 nM | – | – |
| AGCGUGUAAGGAUAUACGUCGGAUAGCGAAUGCUGUCCGUAGUAGAAGGUACAUGAGGAUCACCCAUGUGUCCA | 25.1 nM | 94.1 nM | – | – |
| CCGAAUAAGCAGGAUAUCGUAUCGGAAACGAUACGAGAAGGGCUAACAUGAGGAUCACCCAUGUUCCUUAACGG | 22.1 nM | 23.5 nM | – | – |
| UUUAUAAAUUAGAAGGCGAGAUGAAUUACAAUAGACAUGAGGAUCACCCAUGUGUAUUCAUGUCUUGAGGAUAUAGUCAUAUAU | – | – | 118 nM | 58.1 nM |
| CAGGGUCGUAUUCAGCCCGUCCACAUGAGGAUCACCCAUGUCAAGGAUAUAGCUUAAAAUACAAACUAGAAGGUGACGCUGGGU | 21.7 nM | 83.8 nM | – | – |
| CGGAGACAUGAGGAUCACCCAUGUGAGGAUAUGCAAGCCCGACUGAUCGUUAGCCUAUGUAGAAGGCACGGGUC | 21.3 nM | 20 nM | – | – |
| UUGAUGUGAGGAUAUGUGAUCUGCCUUCUAUAUAGAUGAUUACAGAAGGCACAUGAGGAUCACCCAUGUAGAUC | 78.5 nM | 58.9 nM | – | – |
| ACUAGAUGAGGAUAUGCAUGUUUUCAUGUUCUUCUAGAUUAACAUGAGGAUCACCCAUGUAGAAGGCGUCUUUU | 21.4 nM | 32 nM | – | – |
| GUAUGGAUUACAGGAUAUGUUAGUUUUAAGUGUAUUGGUUAUUACUUAAUUACAGAAGGGUAUUACAUGAGGAUCACCCAUGUA | – | – | 16 nM | 11.5 nM |
| GACUUGUUAGGAUAUCUUACAUUUGCAUCAUAGUAACCUUUGGAGAAGGGACAUGAGGAUCACCCAUGUUUGGU | 62.3 nM | 53.5 nM | – | – |
| CCCGGGUUAGGAUAUUUGGGCCCGGGCGAACGCCCGGGCCCGGAGAAGGGACAUGAGGAUCACCCAUGUCCGGG | 21.2 nM | 19.2 nM | – | – |
| CGGUCGAUAUCAGGAUAUCGUUUAAUUACAUGAGGAUCACCCAUGUUGACAAGGAAUAUAACUUGCGAGAAGGGAUUACGAUCG | – | – | 9.33 nM | 6.47 nM |
| GACUGCUGAGGAUAUACAUGAGGAUCACCCAUGUGCUUCAGCUACGAGAGUAGCAUUGGUAGAAGGUAGUAGUC | 12.1 nM | 22.1 nM | – | – |
| GCAGGAUAAGUGAGGAUAUACCUAUGGAUACAUAGGUAGAAGGUACAUGAGGAUCACCCAUGUUCCUUACCUGC | 11.9 nM | 13.4 nM | – | – |
| GACUUGGCUACAUGAGGAUCACCCAUGUUUGACUGGAUCGAUCAGGAUAUAGUGAUUUGCAACAAUUAGAAGGGAUAUUUACGG | – | – | 49.8 nM | 51.6 nM |
| AAAAAACAUGAGGAUCACCCAUGUAAAAAAAUCACAGGAUAUAAGGUCGCGAAAGCGACCUUAGAAGGGUGAUCCU | – | – | 20.1 nM | 20.1 nM |
